According to ChEMBL document CHEMBL1255475, “Mutant prevention concentrations of four carbapenems against gram-negative rods” (2010):

How the values were obtained:
Format in all cases: functional
Conditions in all cases: read-out: IZ
Escherichia coli [1] = assay: Antibacterial activity against beta-lactamase-positive ESBL-positive Escherichia coli assessed as […] in zone of inhibition at 30 ug by disk diffusion method
Method in brief: (§1)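 ESBL screen of β-lactamase-positive enteric isolates by disk diffusion using cefotaxime and ceftazidime disks (30 μg each) alone.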

Escherichia coli [2] = assay: Antibacterial activity against beta-lactamase-positive ESBL-positive Escherichia coli assessed as […] in zone of inhibition at 30 ug by disk diffusion method in presence of clavulanic acid
Method in brief: (§2)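 ESBL confirmation by disk diffusion using cefotaxime and ceftazidime disks (30 μg each) combined with a 10 μg clavulanic acid disk, compared against the disks alone.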

Klebsiella pneumoniae [3] = assay: Antibacterial activity against beta-lactamase-positive ESBL-positive Klebsiella pneumoniae assessed as […] in zone of inhibition at 30 ug by disk diffusion method in presence of clavulanic acid; method in brief: as §2
Klebsiella pneumoniae [4] = assay: Antibacterial activity against beta-lactamase-positive ESBL-positive sKlebsiella pneumoniae assessed as decrease in zone of inhibition at 30 ug by disk diffusion method; method in brief: as §1

Measured: zone of inhibition at 30 µg/disc

O=C(O)[C@H]1/C(=C/CO)O[C@@H]2CC(=O)N21 [CLAVULANIC ACID]
≥ 5 mm: all assays above
